This is an account of results in ChEMBL document CHEMBL4138266, “Lysine Analogue of Polymyxin B as a Significant Opportunity for Photodynamic Antimicrobial Chemotherapy” (ACS Med Chem Lett, 2018).

Data set [1] relates to Pseudomonas aeruginosa. Put plainly: Photobactericidal activity against Pseudomonas aeruginosa CIP76110 irradiated with white light at 4.83 mW/cm2 for 20 hrs. The data set is classed as functional. Conditions: CIP76110, light or radiation study. Put shortly: (§1)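 Minimal bactericidal concentration (MBC) was determined in tryptic soy medium with log-phase bacteria at 37 °C. Plates were either kept in the dark or given 20 h of white light at 4.83 mW/cm². MBC was taken as the concentration killing 99.99% of bacteria, i.e. a 4-log reduction versus the untreated control.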

The test system of data set [2] is Escherichia coli. Put plainly: Photobactericidal activity against Escherichia coli CIP54.8T irradiated with white light at 4.83 mW/cm2 for 20 hrs. It counts as functional. Conditions: light or radiation study. Put shortly:
as §1

Data set [3] concerns Staphylococcus aureus. Put plainly: Photobactericidal activity against Staphylococcus aureus CIP76.25 irradiated with white light at 4.83 mW/cm2 for 20 hrs. The conditions noted are these: CIP76.25, light or radiation study. It counts as functional. Put shortly:
as §1

The test system of data set [4] is Escherichia coli. Put plainly: Bactericidal activity against Escherichia coli CIP54.8T incubated for 30 mins under dark conditions. It counts as organism-based. Conditions: 0.5 h. Put shortly:
as §1

Data set [5] deals with Pseudomonas aeruginosa. Put plainly: Bactericidal activity against Pseudomonas aeruginosa CIP76110 incubated for 30 mins under dark conditions. It counts as organism-based. Conditions: 0.5 h. Put shortly:
as §1

The test system of data set [6] is Staphylococcus aureus. Put plainly: Bactericidal activity against Staphylococcus aureus CIP76.25 incubated for 30 mins under dark conditions. The data set is classed as ADME, organism-based. Conditions: 0.5 h. Put shortly:
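S. aureus exposed to compound in PBS 1X for 30 min at 37 °C, then washed three times with PBS. The light arm was white LED irradiation at 4.83 mW/cm² (7 J/cm² = 24 min) at 37 °C. Survival was expressed as % of initial bacterial density.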

The subject of data set [7] is Staphylococcus aureus. Put plainly: Photobactericidal activity against Staphylococcus aureus assessed as dead bacteria with permeable membrane at 1 uM incubated for 30 mins followed by 3 washings by propidium iodide staining based flow cytometry. It counts as functional. Put shortly: (§2)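 Bacteria were incubated with 1 µM conjugate for 30 min at 37 °C, washed with saline, then stained with propidium iodide (0.01 mg/mL) to assess viability. Samples were analysed by flow cytometry. Q1 is the PI-positive (permeable membrane) population; Q2 is double positive for PI and photosensitizer fluorescence.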
A general note: In flow cytometry, cells or beads pass a laser one at a time.

The subject of data set [8] is Pseudomonas aeruginosa. Put plainly: Photobactericidal activity against Pseudomonas aeruginosa assessed as live bacterial cells with membrane integrity loss at 1 uM incubated for 30 mins followed by 1 washing by propidium iodide staining based flow cytometry. It counts as functional. Put shortly:
as §2

In data set [9] the test system is Escherichia coli. Put plainly: Photobactericidal activity against Escherichia coli assessed as live bacterial cells with membrane integrity loss at 1 uM incubated for 30 mins followed by 1 washing by propidium iodide staining based flow cytometry. The data set is classed as functional. Put shortly: as §2
In data set [10] the test system is Pseudomonas aeruginosa. Put plainly: Photobactericidal activity against Pseudomonas aeruginosa assessed as dead bacteria with permeable membrane at 1 uM incubated for 30 mins followed by 3 washings by propidium iodide staining based flow cytometry. The data set is classed as functional. Put shortly:
as §2

For data set [11], the system named is Escherichia coli. Put plainly: Photobactericidal activity against Escherichia coli assessed as PI-positive and PS-positive cell population at 1 uM incubated for 30 mins followed by 1 washing by propidium iodide staining based flow cytometry. The data set is classed as functional. Put shortly:
as §2

The subject of data set [12] is Staphylococcus aureus. Put plainly: Photobactericidal activity against Staphylococcus aureus assessed as live bacterial population at 1 uM incubated for 30 mins followed by 3 washings by propidium iodide staining based flow cytometry. It counts as functional. Put shortly:
as §2

Data set [13] deals with Pseudomonas aeruginosa. Put plainly: Photobactericidal activity against Pseudomonas aeruginosa assessed as PI-positive and PS-positive cell population at 1 uM incubated for 30 mins followed by 1 washing by propidium iodide staining based flow cytometry. The data set is classed as functional. Put shortly:
as §2

Data set [14] deals with Staphylococcus aureus. Put plainly: Photobactericidal activity against Staphylococcus aureus assessed as live bacterial population at 1 uM incubated for 30 mins followed by 1 washing by propidium iodide staining based flow cytometry. The data set is classed as functional. Put shortly: as §2
Data set [15] concerns Pseudomonas aeruginosa. Put plainly: Photobactericidal activity against Pseudomonas aeruginosa at 1 uM pretreated for 30 mins followed by compound wash out with subsequent irradiation with white light at 4.83 mW/cm2. The data set is classed as functional, organism-based. Put shortly:
(§3)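 Bacteria were pre-incubated with conjugate in 1X PBS (P. aeruginosa at 1 µM), then washed three times with PBS. They were irradiated with white LED light (4.83 mW/cm²; 7 J/cm² corresponds to 24 min) at 37 °C. Survival, as % of initial density, was plotted against cumulative light fluence.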

Data set [16] has as its system Pseudomonas aeruginosa. Put plainly: Photobactericidal activity against Pseudomonas aeruginosa assessed as dead bacteria with permeable membrane at 1 uM incubated for 30 mins followed by 1 washing by propidium iodide staining based flow cytometry. The data set is classed as functional. Put shortly:
as §2

The test system of data set [17] is Staphylococcus aureus. Put plainly: Photobactericidal activity against Staphylococcus aureus assessed as PI-positive and PS-positive cell population at 1 uM incubated for 30 mins followed by 3 washings by propidium iodide staining based flow cytometry. The data set is classed as functional. Put shortly: as §2
Data set [18] deals with Staphylococcus aureus. Put plainly: Photobactericidal activity against Staphylococcus aureus assessed as PI-positive and PS-positive cell population at 1 uM incubated for 30 mins followed by 1 washing by propidium iodide staining based flow cytometry. It counts as functional. Put shortly:
as §2

Data set [19] concerns Escherichia coli. Put plainly: Photobactericidal activity against Escherichia coli assessed as dead bacteria with permeable membrane at 1 uM incubated for 30 mins followed by 1 washing by propidium iodide staining based flow cytometry. It counts as functional. Put shortly: as §2
Data set [20] has as its system Staphylococcus aureus. Put plainly: Photobactericidal activity against Staphylococcus aureus assessed as live bacterial cells with membrane integrity loss at 1 uM incubated for 30 mins followed by 3 washings by propidium iodide staining based flow cytometry. It counts as functional. Put shortly: as §2
For data set [21], the system named is Staphylococcus aureus. Put plainly: Photobactericidal activity against Staphylococcus aureus assessed as dead bacteria with permeable membrane at 1 uM incubated for 30 mins followed by 1 washing by propidium iodide staining based flow cytometry. It counts as functional. Put shortly:
as §2

For data set [22], the system named is Pseudomonas aeruginosa. Put plainly: Photobactericidal activity against Pseudomonas aeruginosa assessed as PI-positive and PS-positive cell population at 1 uM incubated for 30 mins followed by 3 washings by propidium iodide staining based flow cytometry. It counts as functional. Put shortly: as §2
Data set [23] concerns Staphylococcus aureus. Put plainly: Photobactericidal activity against Staphylococcus aureus at 10 uM pretreated for 30 mins followed by compound wash out with subsequent irradiation with white light at 4.83 mW/cm2. It counts as functional, organism-based. Put shortly: as §3
The test system of data set [24] is Pseudomonas aeruginosa. Put plainly: Photobactericidal activity against Pseudomonas aeruginosa assessed as live bacterial population at 1 uM incubated for 30 mins followed by 1 washing by propidium iodide staining based flow cytometry. The data set is classed as functional. Put shortly: as §2
The subject of data set [25] is Staphylococcus aureus. Put plainly: Photobactericidal activity against Staphylococcus aureus at 1 uM after 30 mins by confocal laser scanning microscopy. The data set is classed as functional, organism-based. Put shortly:
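S. aureus inoculum was suspended in 1 µM conjugate for 30 min at 37 °C, washed three times with PBS, and imaged by confocal laser scanning microscopy at 100X to visualise bacteria-associated fluorescence.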

Data set [26] has as its system Escherichia coli. Put plainly: Photobactericidal activity against Escherichia coli assessed as live bacterial population at 1 uM incubated for 30 mins followed by 1 washing by propidium iodide staining based flow cytometry. The data set is classed as functional. Put shortly:
as §2

The test system of data set [27] is Pseudomonas aeruginosa. Put plainly: Photobactericidal activity against Pseudomonas aeruginosa assessed as live bacterial population at 1 uM incubated for 30 mins followed by 3 washings by propidium iodide staining based flow cytometry. It counts as functional. Put shortly:
as §2

In data set [28] the test system is Escherichia coli. Put plainly: Photobactericidal activity against Escherichia coli at 10 uM pretreated for 30 mins followed by compound wash out with subsequent irradiation with white light at 4.83 mW/cm2. It counts as functional, organism-based. Put shortly: as §3
Data set [29] has as its system NHDF. Put plainly: Cytotoxicity against human NHDF cells assessed as reduction in cell viability at 5 to 5000 nM incubated under dark conditions for 2 hrs measured after 24 hrs by MTT assay. The conditions noted are these: 5 µM. It counts as cell-based. In general terms: Tetrazolium assays rely on reduction of a dye to a coloured formazan, in cell work by metabolically active cells.

Data set [30] relates to Escherichia coli. Put plainly: Photobactericidal activity against Escherichia coli assessed as live bacterial cells with membrane integrity loss at 1 uM incubated for 30 mins followed by 3 washings by propidium iodide staining based flow cytometry. It counts as functional. Put shortly:
as §2

For data set [31], the system named is Escherichia coli. Put plainly: Photobactericidal activity against Escherichia coli assessed as PI-positive and PS-positive cell population at 1 uM incubated for 30 mins followed by 3 washings by propidium iodide staining based flow cytometry. It counts as functional. Put shortly: as §2
Data set [32] deals with Pseudomonas aeruginosa. Put plainly: Photobactericidal activity against Pseudomonas aeruginosa assessed as live bacterial cells with membrane integrity loss at 1 uM incubated for 30 mins followed by 3 washings by propidium iodide staining based flow cytometry. The data set is classed as functional. Put shortly: as §2
Data set [33] concerns Staphylococcus aureus. Put plainly: Photobactericidal activity against Staphylococcus aureus assessed as live bacterial cells with membrane integrity loss at 1 uM incubated for 30 mins followed by 1 washing by propidium iodide staining based flow cytometry. It counts as functional. Put shortly: as §2
Data set [34] has as its system Escherichia coli. Put plainly: Photobactericidal activity against Escherichia coli assessed as live bacterial population at 1 uM incubated for 30 mins followed by 3 washings by propidium iodide staining based flow cytometry. It counts as functional. Put shortly: as §2
For data set [35], the system named is NHDF. Put plainly: Cytotoxicity against human NHDF cells assessed as reduction in cell viability at 5 to 5000 nM irradiated with white light at 4.83 mW/cm2 for 2 hrs measured after 24 hrs by MTT assay. The data set is classed as cell-based. Conditions: 5 µM.
The test system of data set [36] is Escherichia coli. Put plainly: Photobactericidal activity against Escherichia coli assessed as dead bacteria with permeable membrane at 1 uM incubated for 30 mins followed by 3 washings by propidium iodide staining based flow cytometry. The data set is classed as functional. Put shortly:
as §2

In brackets after ≈: the same amount, converted by molar mass. Activity calls are given as the source filed them. No cut-off for these calls is given here.

As for `C[n+]1ccc(-c2c3nc(c(-c4cc[n+](C)cc4)c4ccc([nH]4)c(-c4cc[n+](C)cc4)c4nc(c(-c5cc[n+](C)cc5)c5ccc2[nH]5)C=C4)C=C3)cc1`, the MBC amounted to 20 µM against Pseudomonas aeruginosa [1], 18 µM in the data set on Escherichia coli [2] and 5 µM against Staphylococcus aureus [3].
`CCCCCCCC(=O)N[C@@H](CS)C(=O)N[C@H](C(=O)N[C@@H](CCN)C(=O)N[C@H]1CCNC(=O)[C@H]([C@@H](C)O)NC(=O)[C@H](CCN)NC(=O)[C@H](CCN)NC(=O)[C@H](CC(C)C)NC(=O)[C@@H](Cc2ccccc2)NC(=O)[C@H](CCN)NC1=O)[C@@H](C)O`: the MBC was 10 µM (≈ 11.9 µg/mL) against Pseudomonas aeruginosa [1]; 5 µM (≈ 5.96 µg/mL) in the data set on Escherichia coli [4]; 10 µM (≈ 11.9 µg/mL) against Pseudomonas aeruginosa [5]; 5 µM (≈ 5.96 µg/mL) in the data set on Escherichia coli [2]; greater than 50 µM against Staphylococcus aureus [6]; greater than 50 µM against Staphylococcus aureus [3].
For the molecule `CCCCCCCC(=O)N[C@@H](CSC1CC(=O)N(CCCCCC(=O)Nc2ccc(-c3c4nc(c(-c5cc[n+](C)cc5)c5ccc([nH]5)c(-c5cc[n+](C)cc5)c5nc(c(-c6cc[n+](C)cc6)c6ccc3[nH]6)C=C5)C=C4)cc2)C1=O)C(=O)N[C@H](C(=O)N[C@@H](CCCCN)C(=O)N[C@H]1CCNC(=O)[C@H]([C@@H](C)O)NC(=O)[C@H](CCCCN)NC(=O)[C@H](CCCCN)NC(=O)[C@H](CC(C)C)NC(=O)[C@@H](Cc2ccccc2)NC(=O)[C@H](CCCCN)NC1=O)[C@@H](C)O.[I-].[I-].[I-]` (some centres undefined), the Activity in the data set on Staphylococcus aureus [7] stood at 4.4%; in the data set on Pseudomonas aeruginosa [8], 3%; in the data set on Escherichia coli [9], 14.6%; with Pseudomonas aeruginosa [10], 37.7%; in the data set on Escherichia coli [11], 14%; in the data set with Staphylococcus aureus [12], 70.8%. For the same molecule, the Activity with Pseudomonas aeruginosa [13] is 43.1%; in the data set on Staphylococcus aureus [14] it was 75.6%; in the data set with Pseudomonas aeruginosa [16], 19.3%; in the data set on Staphylococcus aureus [17], 5.8%; in the data set with Staphylococcus aureus [18], 3.2%; in the data set with Escherichia coli [19] it was 1.8%. Also, the Activity with Staphylococcus aureus [20] is on record as 19%; in the data set on Staphylococcus aureus [21], 1.6%; in the data set on Pseudomonas aeruginosa [22], 28.9%; in the data set on Pseudomonas aeruginosa [24], 34.6%; with Escherichia coli [26], 69.7%; in the data set on Pseudomonas aeruginosa [27] it was 31.6%. Also, the Activity result is given as “Non-Toxic” with NHDF [29]; 9.6% in the data set with Escherichia coli [30]; 22.8% with Escherichia coli [31]; 1.9% in the data set with Pseudomonas aeruginosa [32]; 19.7% in the data set on Staphylococcus aureus [33]; 62.5% in the data set with Escherichia coli [34]. In addition, the Activity entry in the data set on NHDF [35] is reported as “Non-Toxic”; in the data set on Escherichia coli [36], 5.2%. The result with Pseudomonas aeruginosa [15], in the data set on Staphylococcus aureus [23], in the data set on Staphylococcus aureus [25] and with Escherichia coli [28] was Active. The MBC is 8 µM against Pseudomonas aeruginosa [1]; 25 µM in the data set on Escherichia coli [4]; greater than 100 µM in the data set with Pseudomonas aeruginosa [5]; 0.8 µM in the data set on Escherichia coli [2]; 1.2 µM against Staphylococcus aureus [3].
